Results reported in ChEMBL document CHEMBL4118161, “Synthesis and evaluation of novel dimethylpyridazine derivatives as hedgehog signaling pathway inhibitors” (Bioorg Med Chem, 2018).
Calls of active or inactive are those of the source. The calls are words filed in the database; no cut-off is given here.

Legend:
Mus musculus [1] = organism: Mus musculus; assay: Inhibition of hedgehog signaling pathway in mouse Light2 cells at 100 nM after 48 hrs by Gli-luciferase reporter gene assay relative to control; type: cell-based
In short: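 Single-concentration screen at 100 nM in Light II cells (NIH-3T3 with stable Gli-firefly luciferase reporter and Renilla luciferase vector), kept in DMEM/10% FBS with zeocin and G418 at 37°C, 5% CO₂. Cells treated 48 h; percent inhibition of Gli reporter from dual luciferase assay.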

[2] = Inhibition of hedgehog signaling pathway in mouse Light2 cells after 48 hrs by Gli-luciferase reporter gene assay; type: cell-based
Medulloblastoma cell [3] = assay: Anti-tumor activity against mouse Ptch+/- p53-/- medulloblastoma cells implanted in athymic nude mouse assessed as tumor growth inhibition at 20 mg/kg, po administered twice daily via gavage measured every other day during compound dosing; type: functional, organism-based
In short: (§1)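 Allograft from spontaneous intracranial medulloblastomas of Ptch+/-p53-/- mice, first passaged subcutaneously in athymic nude mice; 1 mm³ fragments implanted by trocar into the right flank. Oral gavage twice a day started at 150–200 mm³, in 0.5% NaCMC suspension. Caliper length and width taken every other day, V = L×W²/2. Five mice per group, means ± SEM.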

Medulloblastoma cell [4] = assay: Anti-tumor activity against mouse Ptch+/- p53-/- medulloblastoma cells implanted in athymic nude mouse assessed as tumor growth inhibition at 10 to 20 mg/kg, po administered twice daily via gavage measured every other day during compound dosing; type: functional, organism-based; in short: as §1
Mus musculus [5] = assay: Toxicity in athymic nude mouse implanted with mouse Ptch+/- p53-/- medulloblastoma cells assessed as body weight loss at 10 to 20 mg/kg, po administered twice daily via gavage measured every other day during compound dosing; type: organism-based; settings: in vivo
In short: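 Nude mice bearing subcutaneous right-flank Ptch+/-p53-/- medulloblastoma fragment allografts, dosed by oral gavage twice daily (vehicle 0.5% NaCMC suspension) once tumors reached 150–200 mm³. Body weights recorded alongside caliper tumor measurements taken every other day; five animals per group.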

| SMILES | IC50 [2] | inhibition (Mus musculus [1]) | TGI (Medulloblastoma cell [3]) | TGI (Medulloblastoma cell [4]) | Activity (Mus musculus [5]) |
| --- | --- | --- | --- | --- | --- |
| Cc1c(-c2ccnn2C)nnc(N2CCC(Nc3ccc(C(C)(C)O)nn3)CC2)c1C | > 100 nM | 20.6% |  |  |  |
| Cc1c(-c2ccnn2C)nnc(N2CCC(NC(=O)c3cccc(F)c3)CC2)c1C | > 100 nM | 82.1% |  |  |  |
| CN(C(=O)c1ccc(F)cc1C(F)(F)F)C1CCN(c2nnc(-c3ccnn3C)c3ccccc23)CC1 [TALADEGIB] | 2.26 nM | 95% |  |  |  |
| CS(=O)(=O)c1ccc(C(=O)Nc2ccc(Cl)c(-c3ccccn3)c2)c(Cl)c1 [VISMODEGIB] | 2.46 nM | 108% | Active |  |  |
| Cc1c(-c2ccnn2C)nnc(N2CCC(NC(=O)NC3CCCCCC3)CC2)c1C | > 100 nM | 45.7% |  |  |  |
| Cc1c(-c2ccnn2C)nnc(N2CCC(NC(=O)OC3CCCCC3)CC2)c1C | > 100 nM | 26.6% |  |  |  |
| Cc1c(-c2ccnn2C)nnc(N2CCC(Nc3ccc(C(C)(C)O)cn3)CC2)c1C | > 100 nM | 31.8% |  |  |  |
| Cc1c(-c2ccnn2C)nnc(N2CCC(NC(=O)NC3CCCC3)CC2)c1C | > 100 nM | 24.4% |  |  |  |
| Cc1c(-c2ccccc2)nnc(N2CCC(NC(=O)c3ccc(F)cc3C(F)(F)F)CC2)c1C | 25.5 nM | 90.2% |  |  |  |
| Cc1c(-c2ccncc2)nnc(N2CCC(NC(=O)c3ccc(F)cc3C(F)(F)F)CC2)c1C | 43.2 nM | 76% |  |  |  |
| COc1ccc(-c2nnc(N3CCC(NC(=O)c4ccc(F)cc4C(F)(F)F)CC3)c(C)c2C)cc1 | 22 nM | 74.5% |  |  |  |
| Cc1c(-c2ccnn2C)nnc(N2CCC(NC(=O)c3ccc(Cl)cc3C(F)(F)F)CC2)c1C | 25.1 nM |  |  |  |  |
| Cc1c(-c2ccnn2C)nnc(N2CCC(NC(=O)c3ccc(Sc4ccccc4)cc3C(F)(F)F)CC2)c1C | 32.5 nM | 82.8% |  |  |  |
| Cc1c(-c2ccnn2C)nnc(N2CCC(NC(=O)Nc3cccnc3)CC2)c1C | > 100 nM | 3.47% |  |  |  |
| Cc1c(-c2ccnn2C)nnc(N2CCC(NC(=O)Oc3ccccc3)CC2)c1C | > 100 nM | 41.2% |  |  |  |
| Cc1c(-c2ccnn2C)nnc(N2CCC(NC(=O)c3ccccc3C(F)(F)F)CC2)c1C | 32.8 nM | 79.7% |  |  |  |
| Cc1c(-c2ccnn2C)nnc(N2CCC(NC(=O)Nc3ccccc3)CC2)c1C | > 100 nM | 26.2% |  |  |  |
| Cc1c(-c2ccnn2C)nnc(N2CCC(NC(=O)c3cc(F)ccc3C(F)(F)F)CC2)c1C | 61.5 nM | 82% |  |  |  |
| Cc1c(-c2ccnn2C)nnc(N2CCC(Nc3cnc(S(C)(=O)=O)cn3)CC2)c1C | > 100 nM | 23.8% |  |  |  |
| Cc1c(-c2ccnn2C)nnc(N2CCC(NC(=O)c3ccc(Oc4ccccc4)cc3C(F)(F)F)CC2)c1C | 36.5 nM | 78.9% |  |  |  |

The next lines start with results.

| IC50 [2] | SMILES | inhibition (Mus musculus [1]) | TGI (Medulloblastoma cell [3]) | TGI (Medulloblastoma cell [4]) | Activity (Mus musculus [5]) |
| --- | --- | --- | --- | --- | --- |
| 8.5 nM | Cc1c(-c2ccc(C#N)cc2)nnc(N2CCC(NC(=O)c3ccc(F)cc3C(F)(F)F)CC2)c1C | 111% |  |  |  |
| > 100 nM | Cc1c(-c2ccnn2C)nnc(N2CCC(Nc3cnc(C(C)(C)O)cn3)CC2)c1C | 10.8% |  |  |  |
| 12.2 nM | Cc1ccc(-c2nnc(N3CCC(NC(=O)c4ccc(F)cc4C(F)(F)F)CC3)c(C)c2C)cc1 | 101% |  |  |  |
| 7.02 nM | Cc1c(-c2ccccc2Cl)nnc(N2CCC(NC(=O)c3ccc(F)cc3C(F)(F)F)CC2)c1C | 106% |  |  |  |
| 16.6 nM | Cc1c(-c2ccnn2C)nnc(N2CCC(NC(=O)c3ccc(Oc4ccccc4F)cc3C(F)(F)F)CC2)c1C | 91.5% |  |  |  |
| 2.33 nM | Cc1c(-c2ccnn2C)nnc(N2CCC(NC(=O)c3ccc(F)cc3C(F)(F)F)CC2)c1C | 89.5% |  | Active | Non-Toxic |
| 30 nM | Cc1c(-c2ccnn2C)nnc(N2CCC(N(C)C(=O)c3ccc(F)cc3C(F)(F)F)CC2)c1C | 60.9% |  |  |  |
| 42.9 nM | Cc1c(-c2ccnn2C)nnc(N2CCC(NC(=O)c3c(F)cccc3C(F)(F)F)CC2)c1C | 79.8% |  |  |  |
| 36.4 nM | Cc1c(-c2ccnn2C)nnc(N2CC[C@@H](NC(=O)c3ccc(F)cc3C(F)(F)F)C2)c1C | 54.1% |  |  |  |
| 43.8 nM | Cc1c(-c2ccc(Cl)cc2)nnc(N2CCC(NC(=O)c3ccc(F)cc3C(F)(F)F)CC2)c1C | 85% |  |  |  |
| > 100 nM | Cc1c(-c2ccnn2C)nnc(N2CCN(C(=O)c3ccc(F)cc3C(F)(F)F)CC2)c1C | -6.57% |  |  |  |
